Reference: ChEMBL document CHEMBL4261538, “Synthesis and molecular docking studies of xanthone attached amino acids as potential antimicrobial and anti-inflammatory agents” (Medchemcomm, 2017)

Tests used:
Aspergillus niger [1] = assay: Antifungal activity against Aspergillus niger at 50 ug/ml incubated for 48 hrs by agar well diffusion method; format: functional; details: read-out: DIZ
In short: (§1)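 Compounds dissolved in DMSO at 5 mg mL⁻¹ and 5–20 µL added to 6 mm wells, giving 25, 50, 75, 100 µg per well. Bavistin was the positive control and DMSO the negative control. Plates incubated at 28 °C for 48 h, then inhibition zone diameter (mm) measured. Values are means of three determinations.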

Candida albicans [2] = assay: Antifungal activity against Candida albicans at 75 ug/ml incubated for 48 hrs by agar well diffusion method; format: functional; details: read-out: DIZ; in short: as §1
Staphylococcus aureus [3] = assay: Antibacterial activity against Staphylococcus aureus at 25 ug/ml incubated for 24 hrs by agar well diffusion method; format: functional; details: read-out: DIZ
In short: as §1, with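 “Bacteria grown in nutrient broth at 37 °C for 24 h, then subcultured at room temperature. Compounds” for “Compounds”, “Gentamicin” for “Bavistin”, “held” for “incubated”, “37” for “28”, “24” for “48”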

Aspergillus niger [4] = assay: Antifungal activity against Aspergillus niger incubated for 48 to 72 hrs by microdilution method; format: functional
In short: (§2)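 Sabouraud agar plates inoculated with fungal suspension at 10⁵ CFU mL⁻¹ plus serially diluted compounds and bavistin reference, both in DMSO. Incubated at 25 °C for 48–72 h. MIC is the lowest concentration completely inhibiting growth. Values are means of three determinations.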

Candida albicans [5] = assay: Antifungal activity against Candida albicans at 50 ug/ml incubated for 48 hrs by agar well diffusion method; format: functional; details: read-out: DIZ; in short: as §1
Aspergillus niger [6] = assay: Antifungal activity against Aspergillus niger at 25 ug/ml incubated for 48 hrs by agar well diffusion method; format: functional; details: read-out: DIZ; in short: as §1
Staphylococcus aureus [7] = assay: Antibacterial activity against Staphylococcus aureus at 100 ug/ml incubated for 24 hrs by agar well diffusion method; format: functional; details: read-out: DIZ
In short: as §1, with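 “Bacteria grown in nutrient broth at 37 °C for 24 h, then subcultured at room temperature. Compounds” for “Compounds”, “Gentamicin” for “Bavistin”, “held” for “incubated”, “37” for “28”, “24” for “48”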

Staphylococcus aureus [8] = assay: Antibacterial activity against Staphylococcus aureus incubated for 24 hrs by microdilution method; format: functional
Staphylococcus aureus [9] = assay: Antibacterial activity against Staphylococcus aureus at 75 ug/ml incubated for 24 hrs by agar well diffusion method; format: functional; details: read-out: DIZ
In short: as §1, with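 “Bacteria grown in nutrient broth at 37 °C for 24 h, then subcultured at room temperature. Compounds” for “Compounds”, “Gentamicin” for “Bavistin”, “held” for “incubated”, “37” for “28”, “24” for “48”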

Fusarium oxysporum [10] = assay: Antifungal activity against Fusarium oxysporum at 100 ug/ml incubated for 48 hrs by agar well diffusion method; format: functional; details: read-out: DIZ; in short: as §1
Aspergillus niger [11] = assay: Antifungal activity against Aspergillus niger at 100 ug/ml incubated for 48 hrs by agar well diffusion method; format: functional; details: read-out: DIZ; in short: as §1
Staphylococcus aureus [12] = assay: Antibacterial activity against Staphylococcus aureus at 50 ug/ml incubated for 24 hrs by agar well diffusion method; format: functional; details: read-out: DIZ
In short: as §1, with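 “Bacteria grown in nutrient broth at 37 °C for 24 h, then subcultured at room temperature. Compounds” for “Compounds”, “Gentamicin” for “Bavistin”, “held” for “incubated”, “37” for “28”, “24” for “48”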

Fusarium oxysporum [13] = assay: Antifungal activity against Fusarium oxysporum at 75 ug/ml incubated for 48 hrs by agar well diffusion method; format: functional; details: read-out: DIZ; in short: as §1
Klebsiella pneumoniae [14] = assay: Antibacterial activity against Klebsiella pneumoniae at 50 ug/ml incubated for 24 hrs by agar well diffusion method; format: functional; details: read-out: DIZ
In short: as §1, with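 “Bacteria grown in nutrient broth at 37 °C for 24 h, then subcultured at room temperature. Compounds” for “Compounds”, “Gentamicin” for “Bavistin”, “held” for “incubated”, “37” for “28”, “24” for “48”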

Fusarium oxysporum [15] = assay: Antifungal activity against Fusarium oxysporum at 25 ug/ml incubated for 48 hrs by agar well diffusion method; format: functional; details: read-out: DIZ; in short: as §1
Escherichia coli [16] = assay: Antibacterial activity against Escherichia coli at 50 ug/ml incubated for 24 hrs by agar well diffusion method; format: functional; details: read-out: DIZ
In short: as §1, with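 “Bacteria grown in nutrient broth at 37 °C for 24 h, then subcultured at room temperature. Compounds” for “Compounds”, “Gentamicin” for “Bavistin”, “held” for “incubated”, “37” for “28”, “24” for “48”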

Candida albicans [17] = assay: Antifungal activity against Candida albicans at 25 ug/ml incubated for 48 hrs by agar well diffusion method; format: functional; details: read-out: DIZ; in short: as §1
Escherichia coli [18] = assay: Antibacterial activity against Escherichia coli incubated for 24 hrs by microdilution method; format: functional
Erythrocyte = assay: Anti-inflammatory activity in human RBC assessed as inhibition of hypotonic solution-induced hemolysis after 10 mins by spectrophotometric method; format: functional, cell-based
In short: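 Human blood (heparinized) washed with 0.9% saline, packed cells made into a 40% v/v stock in isotonic phosphate buffer (154 mM NaCl, 10 mM sodium phosphate, pH 7.4). Stock RBC mixed with hypotonic buffer (50 mM NaCl, 10 mM phosphate, pH 7.4) plus sample at 20–100 µg mL⁻¹.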

Bacillus subtilis [19] = assay: Antibacterial activity against Bacillus subtilis at 100 ug/ml incubated for 24 hrs by agar well diffusion method; format: functional; details: read-out: DIZ
In short: as §1, with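 “Bacteria grown in nutrient broth at 37 °C for 24 h, then subcultured at room temperature. Compounds” for “Compounds”, “Gentamicin” for “Bavistin”, “held” for “incubated”, “37” for “28”, “24” for “48”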

Bacillus subtilis [20] = assay: Antibacterial activity against Bacillus subtilis at 75 ug/ml incubated for 24 hrs by agar well diffusion method; format: functional; details: read-out: DIZ
In short: as §1, with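 “Bacteria grown in nutrient broth at 37 °C for 24 h, then subcultured at room temperature. Compounds” for “Compounds”, “Gentamicin” for “Bavistin”, “held” for “incubated”, “37” for “28”, “24” for “48”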

Aspergillus niger [21] = assay: Antifungal activity against Aspergillus niger at 75 ug/ml incubated for 48 hrs by agar well diffusion method; format: functional; details: read-out: DIZ; in short: as §1
Candida albicans [22] = assay: Antifungal activity against Candida albicans at 100 ug/ml incubated for 48 hrs by agar well diffusion method; format: functional; details: read-out: DIZ; in short: as §1
Bacillus subtilis [23] = assay: Antibacterial activity against Bacillus subtilis at 25 ug/ml incubated for 24 hrs by agar well diffusion method; format: functional; details: read-out: DIZ
In short: as §1, with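 “Bacteria grown in nutrient broth at 37 °C for 24 h, then subcultured at room temperature. Compounds” for “Compounds”, “Gentamicin” for “Bavistin”, “held” for “incubated”, “37” for “28”, “24” for “48”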

Bacillus subtilis [24] = assay: Antibacterial activity against Bacillus subtilis at 50 ug/ml incubated for 24 hrs by agar well diffusion method; format: functional; details: read-out: DIZ
In short: as §1, with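 “Bacteria grown in nutrient broth at 37 °C for 24 h, then subcultured at room temperature. Compounds” for “Compounds”, “Gentamicin” for “Bavistin”, “held” for “incubated”, “37” for “28”, “24” for “48”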

Fusarium oxysporum [25] = assay: Antifungal activity against Fusarium oxysporum incubated for 48 to 72 hrs by microdilution method; format: functional; in short: as §2
Escherichia coli [26] = assay: Antibacterial activity against Escherichia coli at 75 ug/ml incubated for 24 hrs by agar well diffusion method; format: functional; details: read-out: DIZ
In short: as §1, with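 “Bacteria grown in nutrient broth at 37 °C for 24 h, then subcultured at room temperature. Compounds” for “Compounds”, “Gentamicin” for “Bavistin”, “held” for “incubated”, “37” for “28”, “24” for “48”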

Escherichia coli [27] = assay: Antibacterial activity against Escherichia coli at 25 ug/ml incubated for 24 hrs by agar well diffusion method; format: functional; details: read-out: DIZ
In short: as §1, with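 “Bacteria grown in nutrient broth at 37 °C for 24 h, then subcultured at room temperature. Compounds” for “Compounds”, “Gentamicin” for “Bavistin”, “held” for “incubated”, “37” for “28”, “24” for “48”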

Klebsiella pneumoniae [28] = assay: Antibacterial activity against Klebsiella pneumoniae at 100 ug/ml incubated for 24 hrs by agar well diffusion method; format: functional; details: read-out: DIZ
In short: as §1, with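 “Bacteria grown in nutrient broth at 37 °C for 24 h, then subcultured at room temperature. Compounds” for “Compounds”, “Gentamicin” for “Bavistin”, “held” for “incubated”, “37” for “28”, “24” for “48”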

Klebsiella pneumoniae [29] = assay: Antibacterial activity against Klebsiella pneumoniae incubated for 24 hrs by microdilution method; format: functional
Escherichia coli [30] = assay: Antibacterial activity against Escherichia coli at 100 ug/ml incubated for 24 hrs by agar well diffusion method; format: functional; details: read-out: DIZ
In short: as §1, with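 “Bacteria grown in nutrient broth at 37 °C for 24 h, then subcultured at room temperature. Compounds” for “Compounds”, “Gentamicin” for “Bavistin”, “held” for “incubated”, “37” for “28”, “24” for “48”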

Fusarium oxysporum [31] = assay: Antifungal activity against Fusarium oxysporum at 50 ug/ml incubated for 48 hrs by agar well diffusion method; format: functional; details: read-out: DIZ; in short: as §1
Klebsiella pneumoniae [32] = assay: Antibacterial activity against Klebsiella pneumoniae at 25 ug/ml incubated for 24 hrs by agar well diffusion method; format: functional; details: read-out: DIZ
In short: as §1, with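 “Bacteria grown in nutrient broth at 37 °C for 24 h, then subcultured at room temperature. Compounds” for “Compounds”, “Gentamicin” for “Bavistin”, “held” for “incubated”, “37” for “28”, “24” for “48”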

Bacillus subtilis [33] = assay: Antibacterial activity against Bacillus subtilis incubated for 24 hrs by microdilution method; format: functional
Klebsiella pneumoniae [34] = assay: Antibacterial activity against Klebsiella pneumoniae at 75 ug/ml incubated for 24 hrs by agar well diffusion method; format: functional; details: read-out: DIZ
In short: as §1, with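 “Bacteria grown in nutrient broth at 37 °C for 24 h, then subcultured at room temperature. Compounds” for “Compounds”, “Gentamicin” for “Bavistin”, “held” for “incubated”, “37” for “28”, “24” for “48”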

Candida albicans [35] = assay: Antifungal activity against Candida albicans incubated for 48 to 72 hrs by microdilution method; format: functional; in short: as §2

## Cl.N[C@@H](Cc1ccccc1)C(=O)Oc1ccc2c(=O)c3ccccc3oc2c1
Aspergillus niger [1]
  zone of inhibition at 50 µg/mL: 30 mm
Candida albicans [2]
  zone of inhibition at 75 µg/mL: 34 mm
Staphylococcus aureus [3]
  zone of inhibition at 25 µg/mL: 22 mm
Aspergillus niger [4]
  MIC: 26 µg/mL
Candida albicans [5]
  zone of inhibition at 50 µg/mL: 28 mm
Aspergillus niger [6]
  zone of inhibition at 25 µg/mL: 20 mm
Staphylococcus aureus [7]
  zone of inhibition at 100 µg/mL: 38 mm
Staphylococcus aureus [8]
  MIC: 22 µg/mL
Staphylococcus aureus [9]
  zone of inhibition at 75 µg/mL: 34 mm
Fusarium oxysporum [10]
  zone of inhibition at 100 µg/mL: 36 mm
Aspergillus niger [11]
  zone of inhibition at 100 µg/mL: 41 mm
Staphylococcus aureus [12]
  zone of inhibition at 50 µg/mL: 27 mm
Fusarium oxysporum [13]
  zone of inhibition at 75 µg/mL: 30 mm
Klebsiella pneumoniae [14]
  zone of inhibition at 50 µg/mL: 29 mm
Fusarium oxysporum [15]
  zone of inhibition at 25 µg/mL: 20 mm
Escherichia coli [16]
  zone of inhibition at 50 µg/mL: 27 mm
Candida albicans [17]
  zone of inhibition at 25 µg/mL: 24 mm
Escherichia coli [18]
  MIC: 22 µg/mL
Erythrocyte
  IC50: 38 µg/mL
Bacillus subtilis [19]
  zone of inhibition at 100 µg/mL: 38 mm
Bacillus subtilis [20]
  zone of inhibition at 75 µg/mL: 34 mm
Aspergillus niger [21]
  zone of inhibition at 75 µg/mL: 36 mm
Candida albicans [22]
  zone of inhibition at 100 µg/mL: 40 mm
Bacillus subtilis [23]
  zone of inhibition at 25 µg/mL: 22 mm
Bacillus subtilis [24]
  zone of inhibition at 50 µg/mL: 27 mm
Fusarium oxysporum [25]
  MIC: 26 µg/mL
Escherichia coli [26]
  zone of inhibition at 75 µg/mL: 34 mm
Escherichia coli [27]
  zone of inhibition at 25 µg/mL: 20 mm
Klebsiella pneumoniae [28]
  zone of inhibition at 100 µg/mL: 40 mm
Klebsiella pneumoniae [29]
  MIC: 24 µg/mL
Escherichia coli [30]
  zone of inhibition at 100 µg/mL: 37 mm
Fusarium oxysporum [31]
  zone of inhibition at 50 µg/mL: 25 mm
Klebsiella pneumoniae [32]
  zone of inhibition at 25 µg/mL: 23 mm
Bacillus subtilis [33]
  MIC: 22 µg/mL
Klebsiella pneumoniae [34]
  zone of inhibition at 75 µg/mL: 34 mm
Candida albicans [35]
  MIC: 28 µg/mL
